Screens deposited in PubChem BioAssay by several laboratories.
SF1 activator – activates the human nuclear receptor SF-1; Q13285; CHO-K1 Gal4-SF-1 LBD luciferase reporter; % increase over DMSO SF-1-specific signal; activation, % at 10 µM; 1.9% of 65,000 active;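 active = activation above the mean activation of all tested compounds plus 3 SD, cut at about 50% in these data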
Target sequence (Q13285 whole entry, looked up, the tested form may be a part): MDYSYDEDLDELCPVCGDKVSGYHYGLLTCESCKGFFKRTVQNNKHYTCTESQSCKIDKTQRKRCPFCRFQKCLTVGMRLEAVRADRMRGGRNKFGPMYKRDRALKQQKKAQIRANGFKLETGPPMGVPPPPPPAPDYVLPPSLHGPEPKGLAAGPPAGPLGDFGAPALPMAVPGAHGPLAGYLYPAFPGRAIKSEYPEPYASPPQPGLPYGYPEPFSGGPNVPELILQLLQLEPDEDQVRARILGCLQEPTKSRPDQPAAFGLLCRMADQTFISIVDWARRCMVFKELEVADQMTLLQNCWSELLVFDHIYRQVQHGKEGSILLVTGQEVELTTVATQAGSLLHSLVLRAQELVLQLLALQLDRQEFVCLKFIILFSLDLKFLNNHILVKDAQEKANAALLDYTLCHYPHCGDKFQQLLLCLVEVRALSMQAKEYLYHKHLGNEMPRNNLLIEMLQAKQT
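Test system: CHO-K1 cells with Gal4–hSF-1 LBD chimera plus Gal4-driven luciferase; Input: 4,000 cells/well; Compound: 10 µM only; Times: 20 h compound treatment, 37 °C; Measured by: steady-glow luciferase luminescence, read after 15 min reagent incubation; Measure: percent activation versus DMSO; Control set: DMSO and mock-transfected background; Replicates: one test per compound.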
Pyk2 oligo antag – Pyk2 (human) oligomerization antagonism. Q14289. Q293 cells, Pyk2 FERM NanoBiT luminescence; active compounds read low. z-score (the deposit names both 25 µM and 10 µM). AID 1347419. 0.83% of 99,000 active;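 active = Z-score of -3 or lower, scaled per plate to the spread of control and sample wells; inactive = z-score above -3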;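 note: negative z-score means lost luminescence so less FERM oligomerization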
ERb coact inh – ER-beta (human) coactivator binding inhibition; 1.3% of 86,000 active; Q92731; inhibition, % at 25.6 µM; TR-FRET ER-beta LBD / SRC1-Cy5 peptide binding; receptor agonist-loaded with 1 µM estradiol;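 active = compounds whose percent inhibition of the receptor-coactivator binding signal exceeds about 50% in the single-dose screen, limit read from the data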
ERa SRC1 pot – ER-alpha (human) coactivator binding potentiation; P03372; TR-FRET ERalpha-LBD/SRC-Cy5 coactivator binding, 2 h; 100 = basal binding, no effect; coactivator binding (% of control), % at 25.6 µM; 1.3% of 86,000 active; in the data active = activity above about 200%;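 note: binding measured in presence of low estradiol as agonist stimulus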
RORA act – RORA (human) activation; CHO-K1 Gal4-RORA LBD luciferase reporter, luminescence; percent increase over mock-subtracted basal signal; activation, % at 10 µM; 1.5% of 65,000 active; AID 560;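 active = activation above the mean of all tested compounds plus 3 SD, cut at about 49% in these data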
ERa SRC1 inh – ER-alpha (human) coactivator binding inhibition. inhibition, % at 25.6 µM. P03372. 1.7% of 86,000 active. AID 629. TR-FRET ER-alpha LBD / SRC-1 peptide, estradiol-bound; in the data active = inhibition above about 50%
Of the large screens only hits and unclear results are named; the others gave an inactive call; [ ] = remark or other dose. The list is not random: actives were taken first. Their share in the collection is about 4.8%.

CCc1ccc2[nH]c(O)c(N=Nc3nc(-c4ccccc4)cs3)c2c1	none (no result: SF1 activator, ERb coact inh, ERa SRC1 pot, RORA act, ERa SRC1 inh)
O=S(=O)(NCCn1ccc2ccccc21)c1ccccc1	none (no result: SF1 activator, Pyk2 oligo antag, RORA act)
O=C(O)CNc1nc(Cl)ccc1[N+](=O)[O-]	none (no result: SF1 activator, RORA act)
CCOc1ccc(OCC)c(NC(=O)CSc2nc3c(c(=O)n(C)c(=O)n3C)n2C(C)C)c1	SF1 activator 100.9
O=C(Nc1nsc(-c2ccccc2)n1)c1cccs1	SF1 activator 77
COc1cc(/C=N/NC(=O)/C(=C\c2ccc([N+](=O)[O-])cc2)NC(=O)c2ccccc2)cc(OC)c1O	ERa SRC1 inh 52.8[fluorescence artefact?] (no result: SF1 activator, RORA act)
COc1cccc(N(CC(=O)Nc2ccc3c(c2)OCO3)S(=O)(=O)c2ccccc2)c1	Pyk2 oligo antag -3.07 (no result: SF1 activator, ERb coact inh, ERa SRC1 pot, RORA act, ERa SRC1 inh)
Cc1cc([N+](=O)[O-])nn1CC(=O)NNC(=S)Nc1ccc(F)cc1	none (no result: SF1 activator, ERb coact inh, ERa SRC1 pot, RORA act, ERa SRC1 inh)
CC1CCCCN1C(=O)COC(=O)c1n[nH]c2ccccc12 (configuration not stated)	none (no result: SF1 activator, RORA act)
O=C(Nc1ccccc1F)C1CCCN(S(=O)(=O)c2cccc3cccnc23)C1 (configuration not stated)	ERb coact inh 53[fluorescence artefact?] (no result: Pyk2 oligo antag)
Cc1onc(-c2c(F)cccc2Cl)c1C(=O)NC(=S)NC1CCS(=O)(=O)C1 (configuration not stated)	none (no result: SF1 activator, ERb coact inh, ERa SRC1 pot, RORA act, ERa SRC1 inh)
CCOc1ccc(C2C=C(c3ccccc3)Nc3nnnn32)cc1 (configuration not stated)	RORA act 56
CCC(CO)Nc1ncnc2c1cnn2-c1ccc(Cl)cc1 (configuration not stated)	none (no result: Pyk2 oligo antag)
Cc1cc(=O)oc2cc(OCC(=O)OCC(=O)N3CCc4ccccc43)ccc12	none
CCN(Cc1ccccc1)S(=O)(=O)c1ccc(C(=O)Nc2nnc(-c3ccccc3OC)o2)cc1	Pyk2 oligo antag -3.9
CCc1cc(=O)oc2cc(OC(C)C(=O)O)c(Cl)cc12 (configuration not stated)	none
COC(=O)c1ccc(NC(=O)C2CCCN2S(=O)(=O)c2ccc(F)cc2)cc1 (configuration not stated)	none
O=C(Nc1nnc(C(F)(F)F)s1)c1cccnc1	SF1 activator 60, RORA act 66
Cc1ccc(Sc2ccc(N)cc2C#N)cc1	none (no result: SF1 activator, ERb coact inh, ERa SRC1 pot, RORA act, ERa SRC1 inh)
COc1ccccc1C(=O)OCc1c(F)cccc1Cl	none (no result: SF1 activator, ERb coact inh, ERa SRC1 pot, RORA act, ERa SRC1 inh)
Clc1ccc(-n2ncc3c(NCc4ccc5c(c4)OCO5)ncnc32)cc1	none
CC(C)(c1ccccc1)c1ccc(OCCn2cnc3ccccc3c2=O)cc1	none (no result: SF1 activator, RORA act)
O=S(=O)(Nc1nc2ccccc2nc1Nc1ccc2c(c1)OCCO2)c1cccs1	ERb coact inh 71[fluorescence artefact?], ERa SRC1 inh 70[fluorescence artefact?]
CCOC(=O)C1=C(C)NC(C)=C(C(=O)OCC)C1C(=O)O	none
O=c1c2c3nc4ccccc4nc3n(-c3ccc4c(c3)OCCO4)c2ncn1CC1CCCO1 (configuration not stated)	ERa SRC1 inh 69 (no result: Pyk2 oligo antag)
O=C1c2cnccc2CN1Cc1ccccc1	none (no result: SF1 activator, RORA act)
O=C(Nc1ccccc1-c1ccccc1)C12CC3CC(CC(C3)C1)C2	none (no result: SF1 activator, ERb coact inh, ERa SRC1 pot, RORA act, ERa SRC1 inh)
Cc1cccc(-n2ncc3c(NCCCN4CCCC4=O)ncnc32)c1	none (no result: SF1 activator, RORA act)
CC(=O)N(C(C)=O)c1c(C#N)c(C)n(-c2ccccc2)c1C(=O)c1ccccc1	ERa SRC1 inh 68
CCC(c1nnc(SCc2nc3ccccc3s2)n1Cc1ccccc1)N(C)C (configuration not stated)	SF1 activator 61
Cc1ccccc1OCc1nc(-c2ccc(NC(=O)c3ccco3)cc2)no1	RORA act 58
ON=Cc1cccn1-c1ccccc1	none
CC(=O)c1ccc(N2C(=O)NC3(CCCCC3)C2=O)cc1	none
C=CCNc1sc(C(=O)c2ccc(C)cc2)c(N)c1C#N	none (no result: SF1 activator, RORA act)
O=C(Nc1ccc(O)cc1)c1cc2n(n1)C(C(F)(F)F)CC(c1ccco1)N2 (configuration not stated)	none
COc1ccc(N2CCN(S(=O)(=O)c3ccc4c(c3)CCCC4)CC2)c([N+](=O)[O-])c1	none (no result: SF1 activator, ERb coact inh, ERa SRC1 pot, RORA act, ERa SRC1 inh)
Nn1cnnc1SCC(=O)Nc1ccc(C2CCCCC2)cc1	SF1 activator 54
O=C(NC1C2CC3CC(C2)CC1C3)C1CC1 (configuration not stated)	none
O=c1c2c3nc4ccccc4nc3n(-c3ccc4c(c3)OCCO4)c2ncn1C1CCCC1	none
CC(=O)c1cnc2cc(-c3ccccc3)nn2c1C	SF1 activator 50
O=C1OC(N2CCN(Cc3ccccc3)CC2)c2ccccc21 (configuration not stated)	RORA act 69.1
COc1ccc(/C=N/NC(=O)c2nonc2C)cc1	none (no result: SF1 activator, ERb coact inh, ERa SRC1 pot, RORA act, ERa SRC1 inh)
Cc1ccc(COn2c(-c3ccc(Cl)cc3)nc3ccc([N+](=O)[O-])cc32)cc1	none (no result: SF1 activator, ERb coact inh, ERa SRC1 pot, RORA act, ERa SRC1 inh)
O=C(/C=C/Nc1cccc(O)c1)c1ccccc1	SF1 activator 57.4
COC(=O)C1C(=O)c2c([nH]c(C(=O)OC3CCCCC3)c2C)CC1C (configuration not stated)	RORA act 77 (no result: Pyk2 oligo antag)
O=C(CSc1ccc(-c2ccccc2)nn1)NCc1ccco1	none (no result: SF1 activator, RORA act)
N#Cc1nc(-c2ccc(OCc3ccccc3)cc2)oc1N1CCC(C(N)=O)CC1	ERa SRC1 pot 250[fluorescence artefact?], ERa SRC1 inh 59[fluorescence artefact?]
O=C(/C=C/c1c(Cl)cccc1Cl)n1cccn1	none (no result: SF1 activator, RORA act)
COC(=O)c1ccc(S(=O)(=O)c2ccccc2)c(N)c1	none (no result: SF1 activator, RORA act)
CCCc1ccc(OCc2nc(-c3ccc(NC(=O)c4ccco4)cc3)no2)cc1	SF1 activator 50
CCCCSc1nnc(-c2ccccc2N)c(=O)[nH]1	RORA act 58 (no result: ERb coact inh, ERa SRC1 pot, ERa SRC1 inh)
CCOC(=O)c1c(C)oc2c1c(C(c1cccnc1)N1CCCCC1)c(O)c1ccccc12 (configuration not stated)	ERb coact inh 67, ERa SRC1 inh 68 (no result: SF1 activator, RORA act)
CCc1ccc(/C=N/NC(=O)c2cc(C3CC3)nc3ccc(Br)cc23)s1	none (no result: SF1 activator, ERb coact inh, ERa SRC1 pot, RORA act, ERa SRC1 inh)
Cc1ccc(C2NC(=O)c3c(sc4c3CCN(C)C4)N2)o1 (configuration not stated)	none
Cc1cc(C(=O)CSc2nnc(-c3cccnc3)n2-c2ccccc2F)c(C)n1C	ERa SRC1 inh 69.9
CC(C)C(O)P(=O)(OCc1ccccc1)c1ccc(N(C)C)cc1 (configuration not stated)	ERa SRC1 inh 52[fluorescence artefact?]
COC(=O)CP(=O)(c1ccccc1)c1ccccc1	none (no result: SF1 activator, RORA act)
C#CCOc1ccc(Br)cc1/C=N/O	none (no result: SF1 activator, RORA act)
CC1CCCN(C(=O)C(C)Sc2nc(-c3ccccc3)cc(C(F)(F)F)n2)C1 (configuration not stated)	none (no result: SF1 activator, RORA act)
Cc1ccc2nc(N3CCN(S(=O)(=O)c4ccc5c(c4)OCCO5)CC3)c(C#N)cc2c1	ERb coact inh 56[fluorescence artefact?], ERa SRC1 pot 258[fluorescence artefact?] (no result: SF1 activator, RORA act)
CC(C)(C)Nc1cccccc1=O	none
